# Measurements from different studies.
# Protocols differ between the studies behind these lines.
# Effect on: enzyme activity
# Action: inhibitor
# KIT T670I: Mast/stem cell growth factor receptor Kit (KIT, Homo sapiens, UniProt P10721, T670I)
# KIT: Mast/stem cell growth factor receptor Kit (KIT, Homo sapiens, UniProt P10721)
SMILES,target,test,conditions,inhibition
COc1cc2ncnc(Nc3ccc(Oc4ccccc4)cc3C)c2cc1OC,KIT T670I,,1 µM,-9%
O=C(CSc1nc2nccnc2c(=O)n1CCc1ccccc1)Nc1nccs1,"Mast/stem cell growth factor receptor Kit (KIT, Homo sapiens, UniProt P10721, T670I/V559D)",,10 µM,1%
CNC(=O)c1cc2c(Oc3ccc(NC(=O)C4(C(=O)Nc5ccc(F)cc5)CC4)cc3)ccnc2cc1OC,"Mast/stem cell growth factor receptor Kit (KIT, Homo sapiens, UniProt P10721, V560G)",radiometric,1 µM,92%
COc1cc(-c2cc(-c3ccc(N4CCNCC4)cc3)cnc2N)cc(OC)c1OC,KIT T670I,,0.1 µM,3%
CN(C)C1CCN(CC#Cc2nn(C3CCCC3)c3nc(NCc4ccccc4)ncc23)C1 (stereo not shown),KIT,FRET,10 µM,11%
CC/C(=N\NC(=O)NCc1cccc(O)c1)c1ccc(O)c(C)c1O,"Mast/stem cell growth factor receptor Kit (KIT, Homo sapiens, UniProt P10721, D816V)",,0.1 µM,1.4%
COc1cc2nccc(Oc3ccc(NC(=O)c4c5n(n(-c6ccc(F)cc6)c4=O)CCCC5)cc3)c2cc1OC,KIT,,0.1 µM,-1%
CS(=O)(=O)Nc1cccc(-c2csc(NC(=O)CSc3nc4nccnc4c(=O)n3CCc3ccccc3)n2)c1,KIT,,10 µM,-5%
COc1cc2ncnc(Nc3ccc(Oc4ccccc4)c(C)c3C)c2cc1OC,KIT T670I,,1 µM,-7%
CCCS(=O)(=O)Nc1ccc(F)c(C(=O)c2c[nH]c3ncc(-c4ccc(Cl)cc4)cc23)c1F,KIT,,1 µM,< 20%
